The record followed here is ChEMBL document CHEMBL1152798, “Unsymmetrically disubstituted urea derivatives: a potent class of antiglycating agents” (Bioorg Med Chem, 2009).

One data set in a line: Antiglycation activity of compound assessed as inhibition of BSA-derived advance glycated end product formation after 7 days by spectrofluorimeter.
Settings: not given; call rule not given here
The class given is physicochemical. A digest of the protocol: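 BSA (10 mg/mL) mixed with anhydrous glucose (50 mg/mL) and test sample in equal parts, in sodium phosphate buffer pH 7.4 (67 mM Na2HPO4, 3 mM sodium azide), incubated 37 °C for 7 days. Protein precipitated with TCA and centrifuged, pellet washed with 10% TCA, then redissolved in PBS. AGE fluorescence read at excitation 370 nm, emission 440 nm. % inhibition computed against glycated control (BSA + glucose + buffer).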
In the case of `Cc1cccc(C)c1NC(=O)Nc1ccccc1`, the IC50 (in general, the concentration needed to halve the response being measured) is “Not Active”.

On to `Cc1cc(C)cc(NC(=O)Nc2ccccc2)c1`, for which the IC50 entry is listed as “Not Active”.

`Cc1ccc(NC(=O)Nc2cccc(Cl)c2)c(C)c1`: the IC50 result was “Not Active”.

As to `Cc1ccc(NC(=O)Nc2cccc(Cl)c2)cc1C`, the IC50 entry is on record as “Not Active”.

In the case of `Cc1ccc(C)c(NC(=O)Nc2cccc(Cl)c2)c1`, the 50% inhibitory concentration (IC50) entry is given as “Not Active”.

As to `Cc1cccc(C)c1NC(=O)Nc1cccc(Cl)c1`, the IC50 entry is recorded as “Not Active”.

For `Cc1cccc(NC(=O)Nc2cccc(Cl)c2)c1C`, the half-inhibitory concentration (IC50) result was “Not Active”.

As for `Cc1cccc(NC(=O)Nc2ccccc2)c1C`, the IC50 entry is on record as “Not Active”.

`Cc1ccc(NC(=O)Nc2ccccc2)c(C)c1`: the IC50 entry is reported as “Not Active”.

`Cc1ccc(C)c(NC(=O)Nc2ccccc2)c1`: the IC50 entry is “Not Active”.

The data set is the same for the next values; noted with them: read-out: IC50.
Consider `O=C(Nc1ccccc1)Nc1cccc(Br)c1`, for which the IC50 came to 4.26 µM.

On to `COc1ccc(NC(=O)Nc2ccccc2)cc1`, for which the IC50 came to 8.4 µM.

As for `O=C(Nc1cccc(Cl)c1)Nc1ccccc1Br`, the IC50 was 6.6 µM.

Consider `COc1cccc(NC(=O)Nc2cccc(Cl)c2)c1`, for which the IC50 came to 5.8 µM.

`Cc1ccc(NC(=O)Nc2ccccc2)cc1C`: the IC50 was found to be 9 µM.

Regarding `O=C(Nc1ccccc1)Nc1ccc(Cl)c(Cl)c1`, the IC50 came to 838 µM.

Consider `O=C(Nc1cccc(Cl)c1)Nc1cccc(Br)c1`, for which the IC50 worked out at 8.16 µM.

With `O=C(Nc1ccc(Br)cc1)Nc1cccc(Cl)c1`, the IC50 amounted to 6.4 µM.

`COc1ccccc1NC(=O)Nc1cccc(Cl)c1`: the IC50 stood at 7.02 µM.

As to `COc1cccc(NC(=O)Nc2ccccc2)c1`, the IC50 stood at 229 µM.

For `Cc1cc(C)cc(NC(=O)Nc2cccc(Cl)c2)c1`, the IC50 worked out at 906 µM.

For the compound `COc1ccc([N+](=O)[O-])cc1NC(=O)Nc1cccc(Cl)c1`, the IC50 stood at 408 µM.

On to `O=C(Nc1ccccc1)Nc1cccc([N+](=O)[O-])c1`, for which the IC50 is 7.27 µM.

In the case of `COc1ccc([N+](=O)[O-])cc1NC(=O)Nc1ccccc1`, the 50% inhibitory concentration (IC50) is 162 µM.

In the case of `O=C(Nc1ccccc1)Nc1ccccc1Br`, the IC50 amounted to 120 µM.

For `O=C(Nc1ccccc1)Nc1ccc(Br)cc1`, the IC50 came to 6.1 µM.

Regarding `COc1ccc(NC(=O)Nc2cccc(Cl)c2)cc1`, the IC50 came out at 7.14 µM.

With `O=C(Nc1cccc(Cl)c1)Nc1ccc(Cl)c(Cl)c1`, the IC50 came out at 15.2 µM.

`C[C@@H]1O[C@@H](OC[C@H]2O[C@@H](Oc3c(-c4ccc(O)c(O)c4)oc4cc(O)cc(O)c4c3=O)[C@H](O)[C@@H](O)[C@@H]2O)[C@H](O)[C@H](O)[C@H]1O` [RUTIN]: the IC50 amounted to 41.9 µM.
